Results published in ChEMBL document CHEMBL3098012, “A novel tamoxifen derivative, ridaifen-F, is a nonpeptidic small-molecule proteasome inhibitor” (Eur J Med Chem, 2014).
The source made the active and inactive calls. The calls are words filed in the database; no cut-off is given here.

Experiments:
[1] = Cytotoxicity against ER-negative HEK293 cells after 48 hrs by MTT assay; assay type: cell-based; conditions: human
Procedure, shortened: (§1)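 HEK293 (DMEM) or HL-60 (IMDM) cells, each with 10% FBS plus penicillin/streptomycin, seeded 5×10^3 cells/well in duplicate. Exposed 48 h to compound at […]. MTT reduction read as 560/750 nm absorbance ratio after HCl/2-propanol extraction. CyT50 from inhibition curve; means of triplicate.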

[2] = target: T1, Proteasome Macropain subunit MB1 (Homo sapiens, UniProt P28074); experiment: Inhibition of chymotrypsin-like activity of human 20S proteasome beta 5 subunit assessed as hydrolysis of succinyl-LLVY-AMC fluorogenic substrate measured for 1 hr by fluorometric analysis
T1 sequence (P28074 whole entry): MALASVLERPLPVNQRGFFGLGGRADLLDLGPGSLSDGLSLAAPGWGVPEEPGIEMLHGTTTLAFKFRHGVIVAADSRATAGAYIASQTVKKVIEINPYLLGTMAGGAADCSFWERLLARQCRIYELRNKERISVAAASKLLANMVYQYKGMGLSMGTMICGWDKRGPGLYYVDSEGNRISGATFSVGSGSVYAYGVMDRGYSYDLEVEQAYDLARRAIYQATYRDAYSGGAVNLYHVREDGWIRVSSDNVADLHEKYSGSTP
Procedure, shortened: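 Purified human 20S proteasome (0.1 µg) incubated at 37 °C with 50 µM succinyl-LLVY-AMC (CT-L) or 20 µM Z-LLE-AMC (PGPH) and compound at 0.01–10 µM in 25 mM HEPES, 0.5 mM EDTA, 0.03% SDS. IC50 taken from inhibition curve; means of three experiments.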

HL-60 = experiment: Cytotoxicity against […] human HL60 cells after 48 hrs by MTT assay; assay type: functional; conditions: HL-60, 48 h; procedure, shortened: as §1
Homo sapiens [3] = species: Homo sapiens; experiment: Inhibition of cathepsin (unknown origin) at >10 uM
Homo sapiens [4] = species: Homo sapiens; experiment: Inhibition of calpain (unknown origin) at >10 uM
[5] = target: T2, Proteasome component C5 (Homo sapiens) (UniProt P20618); experiment: Inhibition of biotin-labeled belactosin A binding to human 20S proteasome beta 1 subunit preincubated for 1 hr followed by biotin-labeled belactosin A treatment measured after 1 hr by Western blotting analysis
T2 sequence (whole entry): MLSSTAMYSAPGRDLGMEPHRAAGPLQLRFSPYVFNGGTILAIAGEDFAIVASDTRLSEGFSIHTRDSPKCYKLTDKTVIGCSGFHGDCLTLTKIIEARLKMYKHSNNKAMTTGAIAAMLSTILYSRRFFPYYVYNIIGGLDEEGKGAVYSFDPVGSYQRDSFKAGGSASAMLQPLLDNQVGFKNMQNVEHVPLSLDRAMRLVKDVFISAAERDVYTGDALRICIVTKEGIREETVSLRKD
Procedure, shortened: (§2)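 Purified human 20S proteasome preincubated 1 h at 37 °C with varying compound levels, then biotin-belactosin A added to 1 µM for a further 1 h. Proteins separated by SDS-PAGE, blotted to PVDF, milk-blocked; biotin-labelled subunits detected with streptavidin-HRP and ECL.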

HeLa [6] = experiment: Induction of apoptosis in human HeLa cells assessed as PARP cleavage after 24 hrs by Western blotting analysis; assay type: functional, cell-based
Procedure, shortened: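 HeLa cells seeded 4×10^5 cells/well, incubated 24 h with varying compound concentrations; PARP cleavage detected in lysates by Western blotting.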

HeLa [7] = experiment: Inhibition of proteasome in human HeLa cells assessed as accumulation of ubiquitinated proteins at 60 uM after 24 hrs by Western blotting analysis; assay type: cell-based
Procedure, shortened: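 HeLa cells, 4×10^5 cells/well, treated 24 h with compound; vehicle control 0.25% DMSO. Lysed in Tris–HCl/2% SDS/glycerol buffer with protease and phosphatase inhibitors; 30 µg protein run on SDS-PAGE, PVDF blot probed with anti-ubiquitin (1:200), actin as loading reference, HRP secondary, ECL detection.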

[8] = target: T3, Proteasome Macropain subunit MB1 (Homo sapiens) (UniProt P28074); experiment: Inhibition of biotin-labeled belactosin A binding to human 20S proteasome beta 5 subunit at 1 to 100 uM preincubated for 1 hr followed by biotin-labeled belactosin A treatment measured after 1 hr by Western blotting analysis; procedure, shortened: as §2
T3 sequence (whole entry): T1 sequence (P28074 whole entry)

[9] = target: T3, Proteasome Macropain subunit MB1 (Homo sapiens); experiment: Inhibition of biotin-labeled belactosin A binding to human 20S proteasome beta 5 subunit at 100 uM preincubated for 1 hr followed by biotin-labeled belactosin A treatment measured after 1 hr by Western blotting analysis; procedure, shortened: as §2
[10] = target: T2, Proteasome component C5 (Homo sapiens); experiment: Inhibition of biotin-labeled belactosin A binding to human 20S proteasome beta 1 subunit at 10 uM preincubated for 1 hr followed by biotin-labeled belactosin A treatment measured after 1 hr by Western blotting analysis; procedure, shortened: as §2
[11] = target: T3, Proteasome Macropain subunit MB1 (Homo sapiens); experiment: Inhibition of chymotrypsin-like activity of human 20S proteasome beta 5 subunit assessed as hydrolysis of succinyl-LLVY-AMC fluorogenic substrate at 10 uM measured for 1 hr by fluorometric analysis relative to control; set-up: scale not given: the % may be the effect or the level left
[12] = target: T2, Proteasome component C5 (Homo sapiens); experiment: Inhibition of PGPH-like activity of human 20S proteasome beta 1 subunit assessed as hydrolysis of Z-LLE-AMC fluorogenic substrate at 10 uM measured for 1 hr by fluorometric analysis relative to control; set-up: scale not given: the % may be the effect or the level left
[13] = target: Proteasome Macropain subunit (Homo sapiens) (UniProt P49721); experiment: Inhibition of trypsin-like activity of human 20S proteasome beta 2 subunit assessed as hydrolysis of Boc-LRR-AMC fluorogenic substrate at 10 uM measured for 1 hr by fluorometric analysis relative to control; set-up: scale not given: the % may be the effect or the level left
Proteasome Macropain subunit (Homo sapiens), sequence (P49721 whole entry): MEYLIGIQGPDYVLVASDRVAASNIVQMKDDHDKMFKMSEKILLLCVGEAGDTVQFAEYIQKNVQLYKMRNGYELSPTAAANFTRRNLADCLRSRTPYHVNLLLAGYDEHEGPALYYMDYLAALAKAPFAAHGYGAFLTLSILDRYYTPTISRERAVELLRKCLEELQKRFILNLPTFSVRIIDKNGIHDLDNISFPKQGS

Compound	CC50 at 48 h [1] [µM]	IC50 [2] [µM]	CC50 (HL-60) [µM]	also measured
O=C(c1ccc(OCCN2CCCCCC2)cc1)c1ccc(OCCN2CCCCCC2)cc1	13.9	1.65	> 30	
CCC(=C(c1ccc(OCCN(C)C)cc1)c1ccc(OCCN(C)C)cc1)c1ccccc1		3.36		inhibition (Homo sapiens [3]): inactive; inhibition (Homo sapiens [4]): inactive
c1cc(C(=C2CCCC2)c2ccc(OCCN3CCCCCC3)cc2)ccc1OCCN1CCCCCC1	26.2	2.7	20.1	
c1cc(C2(c3ccc(OCCN4CCCCCC4)cc3)CCCCC2)ccc1OCCN1CCCCCC1	17.5	1.94	> 30	
CC(C)=C(c1ccc(OCCN2CCCCCC2)cc1)c1ccc(OCCN2CCCCCC2)cc1	11.1	1.66	10.7	
CC(O)(c1ccc(OCCN2CCCCCC2)cc1)c1ccc(OCCN2CCCCCC2)cc1	22.7	1.66	7.06	
CCC(CC)=C(c1ccc(OCCN2CCCCCC2)cc1)c1ccc(OCCN2CCCCCC2)cc1	6.02	1.57	8.87	
CCC=C(c1ccc(OCCN2CCCCCC2)cc1)c1ccc(OCCN2CCCCCC2)cc1	26.7	1.46	22.6	
c1cc(OCCN2CCCCCC2)ccc1Cc1ccc(OCCN2CCCCCC2)cc1	10.9	0.67	14.5	inhibition [5]: Dose-dependent effect; Activity (HeLa [6]): Dose-dependent effect; inhibition (HeLa [7]): Active; inhibition [8]: Active; inhibition [9]: Active; inhibition [10]: Active
CC/C(=C(\c1ccccc1)c1ccc(OCCN(C)C)cc1)c1ccccc1				Activity [11]: 145%; Activity [12]: 85%; Activity [13]: 112%
c1ccc(C(=C(c2ccc(OCCN3CCCCCC3)cc2)c2ccc(OCCN3CCCCCC3)cc2)C2CCCCC2)cc1	> 30	> 10	> 30	
CCCCC(CCCC)=C(c1ccc(OCCN2CCCCCC2)cc1)c1ccc(OCCN2CCCCCC2)cc1	> 30	> 10	25.3	
CCC(=C(c1ccc(OCCCN(C)C)cc1)c1ccc(OCCCN(C)C)cc1)c1ccccc1		> 10		inhibition (Homo sapiens [3]): inactive; inhibition (Homo sapiens [4]): inactive
CCCC(=C(c1ccc(OCCN2CCCCCC2)cc1)c1ccc(OCCN2CCCCCC2)cc1)c1ccccc1	26.8	1.37	4.3	
c1cc(C(=C2CCCCC2)c2ccc(OCCN3CCCCCC3)cc2)ccc1OCCN1CCCCCC1	12.5	2.19	11.7	
CC(C)(c1ccc(OCCN2CCCCCC2)cc1)c1ccc(OCCN2CCCCCC2)cc1	7.61	0.75	17.6	
